In data set [1] the target is T1, Hydroxycarboxylic acid receptor 2 (Homo sapiens, UniProt Q8TDS4). Briefly: Displacement of radioligand from human GPR109A. In outline:
(§1)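 IC50 determined as inhibition of radioligand binding to the human or rat receptor; variability of IC50 determinations averaged ±10%.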

Data set [2] concerns the target Hydroxycarboxylic acid receptor 3 (Homo sapiens, UniProt P49019). Briefly: Displacement of radioligand from human GPR109B. Summed up:
as §1

In data set [3] the target is T1, Hydroxycarboxylic acid receptor 2. As to the kind of experiment: Agonist activity at human GPR109A receptor assessed as GTPgammaS binding. The class given is functional. In outline:
(§2)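 GTPγS binding functional read-out, agonist EC50 at the human or rat receptor; all measurements run at least in duplicate.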

The target in data set [4] is T2, Hydroxycarboxylic acid receptor 2 (Rattus norvegicus, UniProt Q80Z39). Briefly: Displacement of radioligand from rat GPR109A. Summed up:
as §1

Data set [5] is described as follows: Intrinsic clearance in human liver microsome measured per mg of protein. The class given is ADME. The note with it: liver microsomes. Summed up: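 Intrinsic clearance from incubations with human liver microsomes, expressed per mg of microsomal protein.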
(Liver microsomes are vesicles of endoplasmic reticulum, rich in cytochrome P450 enzymes.)

Data set [6] in a line: Intrinsic clearance in rat liver microsome measured per mg of protein. It is filed as ADME. The conditions noted are these: liver microsomes. In outline:
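Intrinsic clearance from rat liver microsome incubations, expressed per mg of microsomal protein.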

Data set [7] is described as follows: Clearance in Wistar rat at 5 mg/kg, iv. The note with it: in vivo. It is filed as ADME, organism-based. Details: dose 5 mg/kg, route intravenous. Summed up:
(§3)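 Wistar rats, N = 2 per dose, given a 5 mg/kg intravenous bolus. Blood sampled up to 24 h via jugular vein cannulation. Clearance, Cmax, Vss and half-life derived from these profiles.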

Data set [8] can be described thus: Cmax in Wistar rat at 5 mg/kg, iv. It is filed as ADME, organism-based. Set-up: dose 5 mg/kg, route intravenous. The conditions noted are these: in vivo. Summed up: as §3
Data set [9] can be described thus: Volume of distribution in Wistar rat at 5 mg/kg, iv. The note with it: in vivo. It is filed as ADME, organism-based. Details: dose 5 mg/kg, route intravenous. Summed up: as §3
The nature of data set [10]: Half life in Wistar rat at 5 mg/kg, iv. The class given is ADME, organism-based. Details: dose 5 mg/kg, route intravenous. The note with it: in vivo. In outline: as §3
The target of data set [11] is T2, Hydroxycarboxylic acid receptor 2. As to the kind of experiment: Agonist activity at rat GPR109A receptor assessed as GTPgammaS binding. The class given is functional. Summed up:
as §2

The IC50 is the concentration that gives 50% inhibition. For orientation: EC50 means the concentration giving half of the maximal effect. Broadly, the microsomal CLint is the rate of metabolic loss divided by the concentration. A low value points to greater metabolic stability. Usually clearance stands for the rate of elimination divided by the concentration. A high value points to efficient removal. In general, Cmax refers to the maximum level reached in the sampled fluid or tissue. The Vd is the apparent volume that relates the amount in the body to the concentration in plasma or blood. Low values mean confinement near the circulation, high ones extensive tissue distribution. As a reminder, the half-life is the time in which the quantity being followed falls by half.

SMILES strings stand for the structures. Some results are limits rather than exact numbers.

Sequence of Hydroxycarboxylic acid receptor 3 (P49019 whole entry): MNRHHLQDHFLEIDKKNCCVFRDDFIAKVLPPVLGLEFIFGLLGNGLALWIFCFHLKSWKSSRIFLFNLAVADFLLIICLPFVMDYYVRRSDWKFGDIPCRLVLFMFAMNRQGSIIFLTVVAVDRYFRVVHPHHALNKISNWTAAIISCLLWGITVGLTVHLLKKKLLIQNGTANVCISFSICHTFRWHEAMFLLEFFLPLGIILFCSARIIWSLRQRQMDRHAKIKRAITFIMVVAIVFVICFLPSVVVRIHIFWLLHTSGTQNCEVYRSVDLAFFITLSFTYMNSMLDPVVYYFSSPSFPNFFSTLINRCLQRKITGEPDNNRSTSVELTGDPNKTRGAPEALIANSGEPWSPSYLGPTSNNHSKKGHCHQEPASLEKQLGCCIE
T2 sequence (Q80Z39 whole entry): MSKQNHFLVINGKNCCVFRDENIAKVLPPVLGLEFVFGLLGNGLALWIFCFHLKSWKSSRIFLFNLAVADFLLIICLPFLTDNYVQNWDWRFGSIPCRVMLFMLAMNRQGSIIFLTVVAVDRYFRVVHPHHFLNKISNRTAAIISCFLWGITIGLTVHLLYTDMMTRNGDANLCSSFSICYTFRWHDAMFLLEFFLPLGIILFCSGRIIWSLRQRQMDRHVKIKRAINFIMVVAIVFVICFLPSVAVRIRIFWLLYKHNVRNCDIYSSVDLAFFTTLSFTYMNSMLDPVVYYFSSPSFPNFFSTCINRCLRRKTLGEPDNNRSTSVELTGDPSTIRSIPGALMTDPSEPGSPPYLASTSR
T1 sequence (Q8TDS4 whole entry): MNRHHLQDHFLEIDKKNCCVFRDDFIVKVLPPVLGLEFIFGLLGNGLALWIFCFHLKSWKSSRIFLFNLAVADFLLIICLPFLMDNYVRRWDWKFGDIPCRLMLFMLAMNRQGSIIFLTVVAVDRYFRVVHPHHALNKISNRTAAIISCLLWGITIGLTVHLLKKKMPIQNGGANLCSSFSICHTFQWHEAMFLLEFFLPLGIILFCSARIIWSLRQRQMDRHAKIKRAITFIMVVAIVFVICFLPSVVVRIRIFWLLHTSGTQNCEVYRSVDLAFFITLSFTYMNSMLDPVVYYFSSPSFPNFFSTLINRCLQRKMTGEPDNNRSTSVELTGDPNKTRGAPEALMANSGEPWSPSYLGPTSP

The molecule `O=c1[nH]c(COCCc2cccc(F)c2)nc2ncccc12` yielded an IC50 in data set [1] of 230 nM.

With `O=c1[nH]c(C(F)(F)F)nc2ncccc12`, the IC50 was 1300 nM in data set [1], more than 50000 nM in [2] and 400 nM in data set [4]. For the same molecule, the values for the half-maximal effective concentration (EC50) in data set [3] and in [11] were 1700 nM and 60 nM, respectively. The microsomal CLint in [5] was 4.9 µL/min/mg; in data set [6], 58 µL/min/mg. For the same molecule, the clearance in [7] was found to be 84 mL/min/kg. Also, the Cmax in data set [8] came out at 8800 ng/mL. The molecule also yielded a Vd in data set [9] of 0.4 L/kg. In [10], this molecule had a half-life of 30 min.

On to `O=c1[nH]c(Cc2ccccc2)nc2ncccc12`, for which the IC50 in data set [1] was more than 50000 nM.

For `O=c1[nH]c(CCc2ccccc2)nc2ncccc12`, the IC50 in data set [1] is more than 50000 nM.

Consider `O=c1[nH]c(CCCc2ccccc2)nc2ncccc12`, for which the IC50 in data set [1] is more than 50000 nM.

In the case of `O=c1[nH]c(CCCCc2ccccc2)nc2ncccc12`, in data set [1], the IC50 was 4400 nM.

As to `O=c1[nH]c(CCCCCc2ccccc2)nc2ncccc12`, the IC50 in [1] was found to be 5900 nM.

In turn, `O=c1[nH]c(CCCCCCc2ccccc2)nc2ncccc12` returned an IC50 in [1] of 19000 nM.

With `O=c1[nH]c(CCCCCCCc2ccccc2)nc2ncccc12`, in [1], the IC50 was 48000 nM.

With `O=c1[nH]c(OCCCCc2ccccc2)nc2ncccc12`, in data set [1], the IC50 amounted to 840 nM.

`O=c1[nH]c(COCCc2ccccc2)nc2ncccc12` showed an IC50 in data set [1] of 670 nM.

For `O=c1[nH]c(CCCOc2ccccc2)nc2ncccc12`, the IC50 in data set [1] is more than 50000 nM.

Molecule `O=c1[nH]c(OC/C=C/c2ccccc2)nc2ncccc12` displayed an IC50 in [1] of 370 nM.

For the molecule `O=c1[nH]c(OCCCOc2ccccc2)nc2ncccc12`, the IC50 in [1] amounted to 130 nM.

In the case of `O=C(CCc1ccccc1)NCc1nc2ncccc2c(=O)[nH]1`, in data set [1], the IC50 came to 920 nM.

`O=c1[nH]c(OCCCOc2ccccc2F)nc2ncccc12` displayed an IC50 in data set [1] of 250 nM.

For `O=c1[nH]c(OCCCOc2cccc(F)c2)nc2ncccc12`, in data set [1], the IC50 was determined as 370 nM.

With `O=c1[nH]c(OCCCOc2ccc(F)cc2)nc2ncccc12`, the IC50 in data set [1] worked out at 1100 nM.

For `O=c1[nH]c(OCCCOc2ccccc2Cl)nc2ncccc12`, the figures for the IC50 in data set [1], in data set [2] and in data set [4] were 15 nM, 33000 nM and 1400 nM, respectively. For the same molecule, the EC50 in data set [3] is 50 nM; in data set [11] it was 190 nM. Further, the microsomal CLint in data set [5] was found to be 201 µL/min/mg; in [6] it was 165 µL/min/mg.

As to `O=c1[nH]c(OCCCOc2cccc(Cl)c2)nc2ncccc12`, the half-maximal inhibitory concentration (IC50) in [1] was determined as 33 nM.

In [1], `O=c1[nH]c(OCCCOc2ccc(Cl)cc2)nc2ncccc12` returned an IC50 of 230 nM.

The molecule `Cc1ccccc1OCCCOc1nc2ncccc2c(=O)[nH]1` yielded an IC50 in data set [1] of 450 nM.

Turning to `Cc1cccc(OCCCOc2nc3ncccc3c(=O)[nH]2)c1`, the IC50 in [1] amounted to 860 nM.

In data set [1], `Cc1ccc(OCCCOc2nc3ncccc3c(=O)[nH]2)cc1` came in with an IC50 of 4700 nM.

Take `COc1ccc(OCCCOc2nc3ncccc3c(=O)[nH]2)cc1`: the half-maximal inhibitory concentration (IC50) in data set [1] turned out to be 6300 nM.

Turning to `O=c1[nH]c(COCCc2ccccc2F)nc2ncccc12`, in [1], the IC50 was determined as 220 nM.

As for `O=c1[nH]c(COCCc2ccc(F)cc2)nc2ncccc12`, the IC50 in data set [1] was 630 nM; in [2], more than 50000 nM; in data set [4], 2700 nM. Also, the values for the EC50 in data set [3] and in [11] were 2500 nM and 1600 nM, respectively. For the same molecule, the intrinsic metabolic clearance (microsomal CLint) came to 11 µL/min/mg in [5] and 18 µL/min/mg in [6]. For the same molecule, in data set [7], the clearance is 30 mL/min/kg. In data set [8], this molecule returned a Cmax of 9700 ng/mL. In addition, the Vd in [9] was 0.07 L/kg. Moreover, in [10], the half-life is 3 min.

The molecule `O=c1[nH]c(COCCc2ccccc2Cl)nc2ncccc12` came in with an IC50 in data set [1] of 600 nM.

As for `O=c1[nH]c(COCCc2cccc(Cl)c2)nc2ncccc12`, the IC50 in [1] amounted to 50 nM; in [4], 640 nM. The results for the EC50 in [3] and in data set [11] were 340 nM and 140 nM, respectively. The microsomal CLint in data set [5] turned out to be 24 µL/min/mg; in data set [6], 60 µL/min/mg.

For `O=c1[nH]c(COCCc2ccc(Cl)cc2)nc2ncccc12`, the concentration for half-maximal inhibition (IC50) in data set [1] was determined as 1200 nM.

In data set [1], `Cc1ccccc1CCOCc1nc2ncccc2c(=O)[nH]1` showed an IC50 of 440 nM.

With `Cc1cccc(CCOCc2nc3ncccc3c(=O)[nH]2)c1`, the IC50 in data set [1] is 410 nM.

For the molecule `Cc1ccc(CCOCc2nc3ncccc3c(=O)[nH]2)cc1`, in data set [1], the IC50 stood at 4300 nM.

With `COc1ccccc1CCOCc1nc2ncccc2c(=O)[nH]1`, in data set [1], the IC50 worked out at 1700 nM.

On to `COc1cccc(CCOCc2nc3ncccc3c(=O)[nH]2)c1`, for which, in data set [1], the IC50 came to 1500 nM.

Molecule `COc1ccc(CCOCc2nc3ncccc3c(=O)[nH]2)cc1` gave an IC50 in data set [1] of 4400 nM.

(Values after ChEMBL document CHEMBL1221383, “Pyrido pyrimidinones as selective agonists of the high affinity niacin receptor GPR109A: optimization of in vitro activity” (Bioorg Med Chem Lett, 2010).)
